Results on one compound are retold here after ChEMBL document CHEMBL1687733, “Topoisomerase I gene mutations at F270 in the large subunit and N184 in the small subunit contribute to the resistance mechanism of the unicellular parasite Leishmania donovani towards 3,3'-diindolylmethane” (Antimicrob Agents Chemother, 2009).

Calls of active or inactive are those of the source. No cut-off for these calls is given here.

Experiment [1] has as its system Leishmania donovani. The experiment can be described thus: Antimicrobial activity against wild type Leishmania donovani AG83 transfected with drug-resistant Leishmania donovani LdDR50 topoisomerase 1 F270L, K430N mutant in large subunit and N184S mutant in small subunit assessed as inhibition of parasite growth at 20 uM after 24 hrs by MTT assay. It counts as functional, organism-based. The gist of the method: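 WT promastigotes transfected by electroporation with mutant large-subunit (pXG-HYG, hygromycin selection) and/or small-subunit (pXG-GFP2+, G418 selection) topoisomerase I genes. Grown with DIM 1–20 μM for 24 h; MTT read-out, growth as % of optical density of untreated WT parasites.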
For orientation: Formazan colour is commonly taken as a measure of viable cells.

Experiment [2] deals with Leishmania donovani. The experiment can be described thus: Ratio of antimicrobial activity against drug-resistant Leishmania donovani LdDR50 to antimicrobial activity against wild type Leishmania donovani AG83. It counts as functional. The essentials:
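Cells washed twice in PBS, MTT added for 4 h, acidified isopropanol stop for 20 min at room temperature, A570 read. Growth expressed as % of untreated WT OD; three experiments.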

Experiment [3] concerns T1, DNA topoisomerase type IB small subunit (Leishmania donovani (strain BPK282A1)), E9B7X3 [N184S].
T1 sequence (whole entry): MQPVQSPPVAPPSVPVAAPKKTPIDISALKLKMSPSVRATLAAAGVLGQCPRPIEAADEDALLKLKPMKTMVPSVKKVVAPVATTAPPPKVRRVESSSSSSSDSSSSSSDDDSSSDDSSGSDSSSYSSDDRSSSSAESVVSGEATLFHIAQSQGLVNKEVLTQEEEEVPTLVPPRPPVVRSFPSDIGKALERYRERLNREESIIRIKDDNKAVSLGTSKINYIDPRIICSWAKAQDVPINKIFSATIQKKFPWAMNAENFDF
The experiment can be described thus: Inhibition of recombinant drug-resistant Leishmania donovani LdDR50 topoisomerase 1b small subunit N184S mutant-mediated religation of 14-mer/25-mer suicide DNA substrate at 20 uM […] by PAGE analysis. The essentials:
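5′-32P-labelled 14-mer annealed to 25-mer suicide substrate (5 nM) cleaved by 0.15 μM reconstituted enzyme at 23°C, ± 20 μM DIM. Complexes moved to 30°C for 2 min; religation started with 300-fold excess 11-mer acceptor for 30, 60, 120 s. Stopped with 1% SDS, trypsin-treated, 23-mer product resolved on sequencing gel.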

In the case of `c1ccc2c(Cc3c[nH]c4ccccc34)c[nH]c2c1` [ARUNDINE], the result in the experiment on Leishmania donovani [1] was inactive. In addition, the Ratio with Leishmania donovani [2] worked out at 42. Moreover, the inhibition result in experiment [3] was “Active”.
